Results published in ChEMBL document CHEMBL4602668, “Oxygenated Cyclohexene Derivatives and Other Constituents from the Roots of Monanthotaxis trichocarpa” (J Nat Prod, 2020).
Converted amounts (≈) assume the structure as drawn. The source made the active and inactive calls. The rule behind the calls is not given here.

These molecules were tested on MCF7 (assay: Cytotoxicity against human MCF7 cells after 24 hrs by PrestoBlue cell viability reagent based assay). Conditions: MCF7, 24 h.
Type: functional
How it was run: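 MCF-7 cells were kept in exponential growth in DMEM with 10% fetal calf serum, reseeded in 96-well plates, and settled 24 h. Compounds were added from DMSO stock (final solvent 0.3% v/v) in 2-fold dilutions for 24 h. Viability was read as resorufin fluorescence (ex 544/em 590 nm) and expressed as % of solvent-only control. EC50 came from three independent replicate experiments.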
`COc1cc(O)c(Cc2ccccc2O)c(O)c1C(=O)CCc1ccccc1` [UVARETIN] gave an EC50 of 10.2 µM.

These molecules were tested on Bacillus subtilis (assay: Antibacterial activity against Bacillus subtilis incubated for 18 hrs by AlamarBlue assay). Conditions: not given.
Type: functional
`COc1cc(O)c(Cc2ccccc2O)c(O)c1C(=O)CCc1ccccc1` [UVARETIN] was tested, and the MIC was 18 µM (≈ 6.81 µg/mL).

Each molecule was assayed on Escherichia coli (assay: Antibacterial activity against Escherichia coli at 5 mM incubated for 18 hrs by AlamarBlue assay). Conditions: not given.
Type: functional, organism-based
In the case of `COc1cc(O)cc(O)c1C(=O)CCc1ccccc1`, the Activity is reported as “inactive”.
In the case of `COc1ccc(C(=O)C(C)c2ccc(O)cc2)c(O)c1` (centres undefined), the Activity is reported as “inactive”.
With `COc1cc(O)c(Cc2ccccc2O)c(O)c1C(=O)CCc1ccccc1` [UVARETIN] the Activity was “inactive”.
`CC(=O)O[C@@H]1C=C[C@@H](OC(=O)c2ccccc2)[C@H](O)[C@]1(O)COC(=O)c1ccccc1` was tested, and the Activity was “inactive”.
`CO[C@H]1[C@H](OC(=O)c2ccccc2)C=C[C@H](Cl)[C@]1(O)COC(=O)c1ccccc1` was tested, and the Activity was “inactive”.
In the case of `CC[C@H](/C=C/[C@@H](C)[C@H]1CC[C@H]2[C@@H]3CC=C4C[C@@H](O)CC[C@]4(C)[C@H]3CC[C@]12C)C(C)C`, the Activity is reported as “inactive”.
In the case of `CO[C@H]1C=C[C@@H](OC(=O)c2ccccc2)[C@@H](OC)[C@]1(O)COC(=O)c1ccccc1`, the Activity is reported as “inactive”.
In the case of `CC[C@H](CC[C@@H](C)[C@H]1CC[C@H]2[C@@H]3CC=C4C[C@@H](O)CC[C@]4(C)[C@H]3CC[C@]12C)C(C)C`, the Activity is reported as “inactive”.
With `COc1ccccc1COC(=O)c1ccccc1` the Activity was “inactive”.
For `COc1c(Cc2ccccc2O)c(O)c(Cc2ccccc2O)c(O)c1C(=O)CCc1ccccc1`, the Activity was “inactive”.
With `CO[C@@H]1[C@H](OC(=O)c2ccccc2)C=C[C@@H](O)[C@@]1(O)COC(=O)c1ccccc1` the Activity was “inactive”.
With `O=C(OCc1ccccc1)c1ccccc1` the Activity was “inactive”.
